The test system of assay [1] is Streptococcus intermedius. In words: Antimicrobial activity against Streptococcus intermedius NCTC 11324 assessed as biofilm formation at 0.04 to 0.10 ug/ml. The class given is functional, organism-based. The essentials: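 Wild-type NCTC 11324 was grown overnight in TSB and inoculated into TSB with ampicillin (0.02 to 0.10 μg/ml), ciprofloxacin (0.10 to 0.28 μg/ml) or tetracycline (0.05 to 0.30 μg/ml), added at time zero. Wells held plastic coverslips and were incubated 12 h at 37°C in 5% CO2 aerobic air. Biofilm was measured as described previously. Experiments were done three times in three parallels.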

Assay [2] concerns Streptococcus intermedius. The experiment in a line: Antimicrobial activity against Streptococcus intermedius NCTC 11324 assessed as growth inhibition at 0.16 ug/ml. It is filed as functional. The essentials: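 Broth microdilution MIC in ultra-low-binding 96-well plates, inoculum ≈4 × 10^5. Growth was read at 595 nm, and the MIC was taken as the lowest antibiotic concentration inhibiting growth.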

For assay [3], the system named is Streptococcus intermedius. In words: Antimicrobial activity against Streptococcus intermedius NCTC 11324 biofilm assessed as biofilm bacterial count at 0.02 ug/ml (Rvb =402.9 +/- 26.88 10^5 CFU/ml). It is filed as functional.
For assay [4], the system named is Streptococcus intermedius. The experiment in a line: Antimicrobial activity against Streptococcus intermedius NCTC 11324 biofilm assessed as biofilm bacterial count at 0.04 ug/ml (Rvb =402.9 +/- 26.88 10^5 CFU/ml). The class given is functional.
The subject of assay [5] is Streptococcus intermedius. In words: Antimicrobial activity against Streptococcus intermedius NCTC 11324 biofilm assessed as biofilm bacterial count at 0.06 ug/ml (Rvb =402.9 +/- 26.88 10^5 CFU/ml). It is filed as functional.
Assay [6] deals with Streptococcus intermedius. In words: Antimicrobial activity against Streptococcus intermedius SI006 biofilm harboring luxS mutant gene assessed as biofilm bacterial count at 0.02 ug/ml (Rvb =310.8 +/- 17.10 10^5 CFU/ml). The class given is functional.
Assay [7] relates to Streptococcus intermedius. The experiment in a line: Antimicrobial activity against Streptococcus intermedius SI006 biofilm harboring luxS mutant gene assessed as biofilm bacterial count at 0.04 ug/ml (Rvb =310.8 +/- 17.10 10^5 CFU/ml). It is filed as functional.
Assay [8] concerns Streptococcus intermedius. In words: Antimicrobial activity against Streptococcus intermedius SI006 biofilm harboring luxS mutant gene assessed as biofilm bacterial count at 0.06 ug/ml (Rvb =310.8 +/- 17.10 10^5 CFU/ml). It is filed as functional.
The subject of assay [9] is Streptococcus intermedius. The experiment in a line: Antimicrobial activity against Streptococcus intermedius SI006 biofilm harboring luxS mutant gene assessed as biofilm bacterial count at 0.02 ug/ml in presence of 0.8 nM autoinducer 4,5-dihydroxy-2,3-pentanedione (Rvb =413.7 +/- 24.47 10^5 CFU/ml). It is filed as functional.
Assay [10] concerns Streptococcus intermedius. The experiment in a line: Antimicrobial activity against Streptococcus intermedius SI006 biofilm harboring luxS mutant gene assessed as biofilm bacterial count at 0.04 ug/ml in presence of 0.8 nM autoinducer 4,5-dihydroxy-2,3-pentanedione (Rvb =413.7 +/- 24.47 10^5 CFU/ml). The class given is functional.
Assay [11] deals with Streptococcus intermedius. The experiment in a line: Antimicrobial activity against Streptococcus intermedius SI006 biofilm harboring luxS mutant gene assessed as biofilm bacterial count at 0.06 ug/ml in presence of 0.8 nM autoinducer 4,5-dihydroxy-2,3-pentanedione (Rvb =413.7 +/- 24.47 10^5 CFU/ml). The class given is functional.
The subject of assay [12] is Streptococcus intermedius. The experiment in a line: Antimicrobial activity against Streptococcus intermedius NCTC 11324 planktonic cells assessed as bacterial count at 0.06 ug/ml (Rvb =771.7 +/- 35.14 10^8 CFU/ml). It is filed as functional. The essentials:
(§1)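 Planktonic wild-type cells were inoculated at ≈4 × 10^5 CFU/ml in TSB in ultra-low-binding plates. Media were without or with ampicillin (0.02 to 0.14 μg/ml), ciprofloxacin (0.10 to 0.35 μg/ml) or tetracycline (0.03 to 0.20 μg/ml). After 12 h at 37°C in 5% CO2 aerobic air, CFU were counted, run in parallel with the BacTiter-Glo ATP assay. Experiments were done three times in two parallels.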

In assay [13] the test system is Streptococcus intermedius. In words: Antimicrobial activity against Streptococcus intermedius NCTC 11324 planktonic cells assessed as bacterial count at 0.08 ug/ml (Rvb =771.7 +/- 35.14 10^8 CFU/ml). It is filed as functional. The method in brief:
as §1

Assay [14] concerns Streptococcus intermedius. The experiment in a line: Antimicrobial activity against Streptococcus intermedius NCTC 11324 planktonic cells assessed as bacterial count at 0.10 ug/ml (Rvb =771.7 +/- 35.14 10^8 CFU/ml). The class given is functional. The method in brief:
as §1

Assay [15] concerns Streptococcus intermedius. In words: Antimicrobial activity against Streptococcus intermedius NCTC 11324 planktonic cells assessed as bacterial count at 0.12 ug/ml (Rvb =771.7 +/- 35.14 10^8 CFU/ml). The class given is functional. The method in brief: as §1
In assay [16] the test system is Streptococcus intermedius. In words: Antimicrobial activity against Streptococcus intermedius SI006 planktonic cells harboring luxS mutant gene assessed as bacterial count at 0.06 ug/ml (Rvb =798.3 +/- 37.09 10^8 CFU/ml). The class given is functional.
In assay [17] the test system is Streptococcus intermedius. The experiment in a line: Antimicrobial activity against Streptococcus intermedius SI006 planktonic cells harboring luxS mutant gene assessed as bacterial count at 0.08 ug/ml (Rvb =798.3 +/- 37.09 10^8 CFU/ml). It is filed as functional.
Assay [18] concerns Streptococcus intermedius. In words: Antimicrobial activity against Streptococcus intermedius SI006 planktonic cells harboring luxS mutant gene assessed as bacterial count at 0.10 ug/ml (Rvb =798.3 +/- 37.09 10^8 CFU/ml). It is filed as functional.
For assay [19], the system named is Streptococcus intermedius. The experiment in a line: Antimicrobial activity against Streptococcus intermedius SI006 planktonic cells harboring luxS mutant gene assessed as bacterial count at 0.12 ug/ml (Rvb =798.3 +/- 37.09 10^8 CFU/ml). The class given is functional.
The subject of assay [20] is Streptococcus intermedius. In words: Antimicrobial activity against Streptococcus intermedius SI006 planktonic cells harboring luxS mutant gene assessed as bacterial count at 0.06 ug/ml in presence of 0.8 nM autoinducer 4,5-dihydroxy-2,3-pentanedione (Rvb =793.3 +/- 42.40 10^8 CFU/ml). The class given is functional.
Assay [21] relates to Streptococcus intermedius. The experiment in a line: Antimicrobial activity against Streptococcus intermedius SI006 planktonic cells harboring luxS mutant gene assessed as bacterial count at 0.08 ug/ml in presence of 0.8 nM autoinducer 4,5-dihydroxy-2,3-pentanedione (Rvb =793.3 +/- 42.40 10^8 CFU/ml). It is filed as functional.
Assay [22] deals with Streptococcus intermedius. The experiment in a line: Antimicrobial activity against Streptococcus intermedius SI006 planktonic cells harboring luxS mutant gene assessed as bacterial count at 0.10 ug/ml in presence of 0.8 nM autoinducer 4,5-dihydroxy-2,3-pentanedione (Rvb =793.3 +/- 42.40 10^8 CFU/ml). It is filed as functional.
In assay [23] the test system is Streptococcus intermedius. The experiment in a line: Antimicrobial activity against Streptococcus intermedius SI006 planktonic cells harboring luxS mutant gene assessed as bacterial count at 0.12 ug/ml in presence of 0.8 nM autoinducer 4,5-dihydroxy-2,3-pentanedione (Rvb =793.3 +/- 42.40 10^8 CFU/ml). The class given is functional.

Molecules are shown by their SMILES. Calls of active or inactive are those of the source. No cut-off for these calls is given here.

For the compound `CC1(C)S[C@@H]2[C@H](NC(=O)[C@H](N)c3ccccc3)C(=O)N2[C@H]1C(=O)O` [AMPICILLIN], the outcome in assay [1] was inactive. In [2], the Activity was 0.16 µg/mL. Moreover, the CFU turned out to be 486.2 ×10⁵ /ml in assay [3]; 621.6 ×10⁵ /ml in [4]; 894.7 ×10⁵ /ml in assay [5]; 324.1 ×10⁵ /ml in assay [6]; 268.6 ×10⁵ /ml in assay [7]; 162.1 ×10⁵ /ml in assay [8]. Moreover, the CFU was found to be 459.5 ×10⁵ /ml in assay [9]; 686 ×10⁵ /ml in [10]; 819.2 ×10⁵ /ml in [11]; 61.2 ×10⁸ /ml in assay [12]; 43.3 ×10⁸ /ml in assay [13]; 45.3 ×10⁸ /ml in assay [14]. Besides, the CFU in [15] is given as 20.7 ×10⁸ /ml; in assay [16] it was 41.8 ×10⁸ /ml; in assay [17] it was 16.4 ×10⁸ /ml; in assay [18], 10.3 ×10⁸ /ml; in assay [19] it was 8.5 ×10⁸ /ml; in assay [20] it was 48.7 ×10⁸ /ml. Further, the CFU in assay [21] was 39.1 ×10⁸ /ml; in [22], 39.6 ×10⁸ /ml; in assay [23], 18.4 ×10⁸ /ml.

The record behind these values is ChEMBL document CHEMBL1649212, “AI-2/LuxS is involved in increased biofilm formation by Streptococcus intermedius in the presence of antibiotics” (2009).
